From ChEMBL document CHEMBL1667755, “2-hydroxyisoquinoline-1,3(2H,4H)-diones as inhibitors of HIV-1 integrase and reverse transcriptase RNase H domain: influence of the alkylation of position 4” (Eur J Med Chem, 2011)

Columns and labels:
[1] = test system: Human immunodeficiency virus 1; experiment: Antiviral activity against HIV1 3B infected in human MT4 cells assessed as inhibition of virus-induced cytopathic effect by MTT assay; assay type: functional, organism-based; details: Human immunodeficiency virus 1, 3B
Method in brief: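 MT-4 cells infected with 100-300 CCID50 of HIV-1 IIIB (dose titrated in MT-4 cells) in the presence of 5-fold serial drug dilutions. Protection from virus-induced cytopathic effect read by MTT reduction to formazan, measured spectrophotometrically.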

[2] = Cytotoxicity against human MT4 cells by MTT assay; assay type: cell-based
[3] = molecular target: Human immunodeficiency virus type 1 reverse transcriptase (Human immunodeficiency virus 1, UniProt Q72547); experiment: Inhibition of recombinant HIV-1 reverse transcriptase RNase H domain after 10 mins
Method in brief: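 Recombinant HIV-1 RT (4.5 pmol) preincubated with compound 10 min at 37 °C. Then added: 3H-RNA/DNA duplex (E. coli RNA polymerase transcript of calf thymus ssDNA, 20,000 cpm) in 50 mM Tris-HCl pH 8.0, 10 mM DTT, 6 mM MgCl2, 80 mM KCl; 10 min at 37 °C. Stopped with cold 10% TCA/0.1 M pyrophosphate; filter-bound radioactivity counted.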

[4] = molecular target: Human immunodeficiency virus type 1 integrase (Human immunodeficiency virus 1, UniProt Q7ZJM1); experiment: Inhibition of HIV-1 integrase after 1 hr by immunosorbent assay
Human immunodeficiency virus type 1 integrase, sequence (Q7ZJM1 whole entry): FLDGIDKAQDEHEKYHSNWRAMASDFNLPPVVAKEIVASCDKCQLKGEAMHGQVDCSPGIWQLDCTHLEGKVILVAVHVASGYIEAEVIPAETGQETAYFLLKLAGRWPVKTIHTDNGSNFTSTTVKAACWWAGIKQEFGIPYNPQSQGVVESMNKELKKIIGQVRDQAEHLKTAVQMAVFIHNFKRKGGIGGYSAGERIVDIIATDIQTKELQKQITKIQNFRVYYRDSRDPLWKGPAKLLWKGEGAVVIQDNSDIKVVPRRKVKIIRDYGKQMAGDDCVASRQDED
Method in brief: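 Overall integration ELISA. Substrate is annealed oligos (7 nM), one 3'-biotin-labelled and one 5'-digoxigenin-labelled, with integrase at […] as written. Reaction 1 h at 37 °C, then immunodetection on avidin-coated plates. IC50 is the mean ± SD of at least three independent experiments.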

[5] = test system: Human immunodeficiency virus 1; experiment: Selectivity ratio of IC50 for recombinant HIV-1 reverse transcriptase RNase H domain to IC50 for HIV-1 integrase

CCCCCC1C(=O)N(O)C(=O)c2ccccc21 (centres undefined)
EC50 [1]: > 98.3 µM
CC50 [2]: 98.3 µM
IC50 ([3]; read-out: IC50): 33.6 µM
IC50 [4]: 1.35 µM

O=c1c2ccccc2c(Cc2ccccc2)c(O)n1O
EC50 [1]: > 88 µM
CC50 [2]: 88 µM
IC50 ([3]; read-out: IC50): 14.9 µM
IC50 [4]: 39.9 µM

CCCCC1C(=O)N(O)C(=O)c2ccccc21 (centres undefined)
EC50 [1]: > 25.4 µM
CC50 [2]: 25.4 µM
IC50 ([3]; read-out: IC50): 13.2 µM
IC50 [4]: 40.2 µM

CCCCCCC1C(=O)N(O)C(=O)c2ccccc21 (centres undefined)
EC50 [1]: > 4.4 µM
CC50 [2]: 4.4 µM
IC50 ([3]; read-out: IC50): 38 µM
IC50 [4]: 11.4 µM

CCC1C(=O)N(O)C(=O)c2ccccc21 (centres undefined)
EC50 [1]: > 250 µM
CC50 [2]: 250 µM
IC50 ([3]; read-out: IC50): 70 µM
IC50 [4]: 15.7 µM

CCCC1C(=O)N(O)C(=O)c2ccccc21 (centres undefined)
EC50 [1]: > 25.4 µM
CC50 [2]: 25.4 µM
IC50 ([3]; read-out: IC50): 46.8 µM
IC50 [4]: 21.1 µM

O=C1c2ccccc2C(CCCc2ccccc2)C(=O)N1O (centres undefined)
EC50 [1]: > 5.2 µM
CC50 [2]: 5.2 µM
IC50 ([3]; read-out: IC50): 66.8 µM
IC50 [4]: 2.6 µM

CCCCCCCc1c(O)n(O)c(=O)c2ccccc12
IC50 ([3]; read-out: IC50): 45 µM
Ratio IC50 [5]: 0.4
IC50 [4]: 113 µM

CCCCCCc1c(O)n(O)c(=O)c2ccccc12
EC50 [1]: > 128 µM
CC50 [2]: 128 µM
IC50 ([3]; read-out: IC50): 7.8 µM
IC50 [4]: 45.4 µM

CC1C(=O)N(O)C(=O)c2ccccc21 (centres undefined)
EC50 [1]: > 250 µM
CC50 [2]: 250 µM
IC50 ([3]; read-out: IC50): 38.8 µM
IC50 [4]: 3.3 µM

O=C1c2ccccc2C(Cc2ccc(C(F)(F)F)cc2)C(=O)N1O (centres undefined)
EC50 [1]: > 6 µM
CC50 [2]: 6 µM
IC50 ([3]; read-out: IC50): 42.7 µM
IC50 [4]: 23.2 µM

O=C1c2ccccc2C(CCc2ccccc2)C(=O)N1O (centres undefined)
EC50 [1]: > 30 µM
CC50 [2]: 30 µM
IC50 [3]: Not Active
IC50 [4]: 27.8 µM

O=C1c2ccccc2C(Cc2ccccc2)C(=O)N1O (centres undefined)
EC50 [1]: > 95 µM
CC50 [2]: 95 µM
IC50 [3]: Not Active
IC50 [4]: 37.7 µM

CC(C)C1C(=O)N(O)C(=O)c2ccccc21 (centres undefined)
EC50 [1]: > 122 µM
CC50 [2]: 122 µM
IC50 ([3]; read-out: IC50): 18.5 µM
IC50 [4]: 35.5 µM

Cc1ccc(CC2C(=O)N(O)C(=O)c3ccccc32)cc1 (centres undefined)
EC50 [1]: > 5.5 µM
CC50 [2]: 5.5 µM
IC50 ([3]; read-out: IC50): 80 µM
IC50 [4]: 3.4 µM
